ChEMBL document CHEMBL4715736, “Identification of anticancer agents based on the thieno[2,3-b]pyridine and 1H-pyrazole molecular scaffolds” (2016)

What was measured:
Assay type in all cases: functional
SNB-75 [1] = assay: Growth inhibition of human SNB-75 cells incubated for 48 hrs by sulforhodamine B assay
In short: (§1)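 NCI DTP 60-line human tumour panel. Dose-response curves were run only for ligands active in the initial 10 µM screen. GI50 (concentration giving 50% of maximal inhibition of proliferation) and TGI (concentration giving total growth inhibition) were derived from these curves.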

UO-31 = assay: Growth inhibition of human UO-31 cells assessed as cell growth at 100 uM incubated for 48 hrs by sulforhodamine B assay relative to control; conditions: read-out: Activity
SNB-75 [2] = assay: Growth inhibition of human SNB-75 cells assessed as cell growth at 0.01 uM incubated for 48 hrs by sulforhodamine B assay relative to control; conditions: read-out: Activity
OVCAR-4 [3] = assay: Growth inhibition of human OVCAR-4 cells assessed as cell growth at 0.01 uM incubated for 48 hrs by sulforhodamine B assay relative to control; conditions: read-out: Activity
SF-539 = assay: Growth inhibition of human SF-539 cells assessed as cell growth at 0.01 uM incubated for 48 hrs by sulforhodamine B assay relative to control; conditions: read-out: Activity
OVCAR-5 = assay: Growth inhibition of human OVCAR-5 cells assessed as cell growth at 100 uM incubated for 48 hrs by sulforhodamine B assay relative to control; conditions: read-out: Activity
OVCAR-4 [4] = assay: Growth inhibition of human OVCAR-4 cells incubated for 48 hrs by sulforhodamine B assay; conditions: for CC50: read-out: LC50 (the source's name); in short: as §1
NCI-H322M = assay: Growth inhibition of human NCI-H322M cells assessed as cell growth at 0.1 uM incubated for 48 hrs by sulforhodamine B assay relative to control; conditions: read-out: Activity
CCRF-CEM = assay: Growth inhibition of human CCRF-CEM cells assessed as cell growth at 100 uM incubated for 48 hrs by sulforhodamine B assay relative to control; conditions: read-out: Activity
In short: (§2)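 NCI Developmental Therapeutics Program NCI60 panel. Compounds that were active in the 10 µM one-dose screen went on to dose–response testing. Growth at each concentration is expressed relative to untreated control (100%). GI50 (concentration giving 50% of maximal inhibition of proliferation) and TGI (concentration giving total growth inhibition) were derived from the curves.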

SW-620 [5] = assay: Growth inhibition of human SW-620 cells assessed as cell growth at 0.1 uM incubated for 48 hrs by sulforhodamine B assay relative to control; conditions: read-out: Activity
SN12C = assay: Growth inhibition of human SN12C cells incubated for 48 hrs by sulforhodamine B assay; conditions: for CC50: read-out: LC50 (the source's name); in short: as §1
BT-549 = assay: Growth inhibition of human BT-549 cells incubated for 48 hrs by sulforhodamine B assay; conditions: for CC50: read-out: LC50 (the source's name); in short: as §2
OVCAR-3 = assay: Growth inhibition of human OVCAR-3 cells assessed as cell growth at 0.1 uM incubated for 48 hrs by sulforhodamine B assay relative to control; conditions: read-out: Activity
NCI/ADR-RES = assay: Growth inhibition of human NCI/ADR-RES cells incubated for 48 hrs by sulforhodamine B assay; conditions: for CC50: read-out: LC50 (the source's name)
In short: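 NCI60 panel at the NCI Developmental Therapeutics Program. Only compounds active in the 10 µM screen went to dose-response testing. GI50, the concentration giving 50% of maximal inhibition of proliferation, and TGI, the concentration giving total growth inhibition, were derived from the dose-response curves.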

RXF 393 [6] = assay: Growth inhibition of human RXF 393 cells assessed as cell growth at 0.1 uM incubated for 48 hrs by sulforhodamine B assay relative to control; conditions: read-out: Activity
SF-295 = assay: Growth inhibition of human SF-295 cells assessed as cell growth at 0.1 uM incubated for 48 hrs by sulforhodamine B assay relative to control; conditions: read-out: Activity
SK-MEL-2 = assay: Growth inhibition of human SK-MEL-2 cells assessed as cell growth at 0.01 uM incubated for 48 hrs by sulforhodamine B assay relative to control; conditions: read-out: Activity
HCT-116 = assay: Growth inhibition of human HCT-116 cells assessed as cell growth at 100 uM incubated for 48 hrs by sulforhodamine B assay relative to control; conditions: read-out: Activity
SW-620 [7] = assay: Growth inhibition of human SW-620 cells assessed as cell growth at 100 uM incubated for 48 hrs by sulforhodamine B assay relative to control; conditions: read-out: Activity
HCC 2998 = assay: Growth inhibition of human HCC 2998 cells assessed as cell growth at 0.1 uM incubated for 48 hrs by sulforhodamine B assay relative to control; conditions: read-out: Activity; in short: as §2
MDA-MB-231 [8] = assay: Growth inhibition of human MDA-MB-231 cells assessed as cell growth at 1 uM incubated for 48 hrs by sulforhodamine B assay relative to control; conditions: read-out: Activity
SK-MEL-5 = assay: Growth inhibition of human SK-MEL-5 cells assessed as cell growth at 0.1 uM incubated for 48 hrs by sulforhodamine B assay relative to control; conditions: read-out: Activity
SK-MEL-28 = assay: Growth inhibition of human SK-MEL-28 cells assessed as cell growth at 0.01 uM incubated for 48 hrs by sulforhodamine B assay relative to control; conditions: read-out: Activity
OVCAR-8 [9] = assay: Growth inhibition of human OVCAR-8 cells assessed as cell growth at 100 uM incubated for 48 hrs by sulforhodamine B assay relative to control; conditions: read-out: Activity
HOP-92 = assay: Growth inhibition of human HOP-92 cells assessed as cell growth at 0.01 uM incubated for 48 hrs by sulforhodamine B assay relative to control; conditions: read-out: Activity
RPMI-8226 = assay: Growth inhibition of human RPMI-8226 cells incubated for 48 hrs by sulforhodamine B assay; in short: as §1
HT-29 = assay: Growth inhibition of human HT-29 cells assessed as cell growth at 1 uM incubated for 48 hrs by sulforhodamine B assay relative to control; conditions: read-out: Activity
RXF 393 [10] = assay: Growth inhibition of human RXF 393 cells assessed as cell growth at 0.01 uM incubated for 48 hrs by sulforhodamine B assay relative to control; conditions: read-out: Activity
CAKI-1 = assay: Growth inhibition of human CAKI-1 cells assessed as cell growth at 0.01 uM incubated for 48 hrs by sulforhodamine B assay relative to control; conditions: read-out: Activity; in short: as §2
OVCAR-8 [11] = assay: Growth inhibition of human OVCAR-8 cells assessed as cell growth at 0.1 uM incubated for 48 hrs by sulforhodamine B assay relative to control; conditions: read-out: Activity
UACC-257 = assay: Growth inhibition of human UACC-257 cells incubated for 48 hrs by sulforhodamine B assay; in short: as §1
MDA-MB-231 [12] = assay: Growth inhibition of human MDA-MB-231 cells assessed as cell growth at 0.1 uM incubated for 48 hrs by sulforhodamine B assay relative to control; conditions: read-out: Activity

CCc1ccccc1NC(=O)c1sc2nc3c(cc2c1N)C(=O)CCC3
GI50 (SNB-75 [1]): 193 nM | LC50 (SNB-75 [1]): > 100 µM | TGI (SNB-75 [1]): 55.1 µM | growth at 100 µM (UO-31): 18% | growth at 0.01 µM (SNB-75 [2]): 73% | growth at 0.01 µM (OVCAR-4 [3]): 89% | growth at 0.01 µM (SF-539): 92% | growth at 100 µM (OVCAR-5): 7% | GI50 (OVCAR-4 [4]): 31.5 nM | TGI (OVCAR-4 [4]): > 100 µM | CC50 (OVCAR-4 [4]): > 100 µM | growth at 0.1 µM (NCI-H322M): 99% | growth at 100 µM (CCRF-CEM): 8% | growth at 0.1 µM (SW-620 [5]): 83% | GI50 (SN12C): 676 nM | TGI (SN12C): > 100 µM | CC50 (SN12C): > 100 µM | GI50 (BT-549): 27.4 µM | TGI (BT-549): > 100 µM | CC50 (BT-549): > 100 µM | growth at 0.1 µM (OVCAR-3): 100% | GI50 (NCI/ADR-RES): 367 nM | TGI (NCI/ADR-RES): 39.2 µM | CC50 (NCI/ADR-RES): > 100 µM | growth at 0.1 µM (RXF 393 [6]): 66% | growth at 0.1 µM (SF-295): 76% | growth at 0.01 µM (SK-MEL-2): 108% | growth at 100 µM (HCT-116): 6% | growth at 100 µM (SW-620 [7]): 12% | growth at 0.1 µM (HCC 2998): 96% | growth at 1 µM (MDA-MB-231 [8]): 52% | growth at 0.1 µM (SK-MEL-5): 82% | growth at 0.01 µM (SK-MEL-28): 88% | growth at 100 µM (OVCAR-8 [9]): 10% | growth at 0.01 µM (HOP-92): 87% | GI50 (RPMI-8226): 853 nM | LC50 (RPMI-8226): > 100 µM | TGI (RPMI-8226): ≥ 100 µM | growth at 1 µM (HT-29): 13% | growth at 0.01 µM (RXF 393 [10]): 94% | growth at 0.01 µM (CAKI-1): 89% | growth at 0.1 µM (OVCAR-8 [11]): 97% | GI50 (UACC-257): 19.9 µM | LC50 (concentration killing 50% of cells) (UACC-257): > 100 µM | TGI (UACC-257): > 100 µM | growth at 0.1 µM (MDA-MB-231 [12]): 90%

Cc1ccc(NC(=O)c2sc3nc4c(cc3c2N)C(=O)CCC4)cc1C
GI50 (SNB-75 [1]): 183 nM | LC50 (SNB-75 [1]): > 100 µM | TGI (SNB-75 [1]): > 100 µM | growth at 100 µM (UO-31): 16% | growth at 0.01 µM (SNB-75 [2]): 78% | growth at 0.01 µM (OVCAR-4 [3]): 94% | growth at 0.01 µM (SF-539): 97% | growth at 100 µM (OVCAR-5): 31% | GI50 (OVCAR-4 [4]): 20.1 nM | TGI (OVCAR-4 [4]): > 100 µM | CC50 (OVCAR-4 [4]): > 100 µM | growth at 0.1 µM (NCI-H322M): 94% | growth at 100 µM (CCRF-CEM): 10% | growth at 0.1 µM (SW-620 [5]): 95% | GI50 (SN12C): 675 nM | TGI (SN12C): > 100 µM | CC50 (SN12C): > 100 µM | TGI (BT-549): > 100 µM | CC50 (BT-549): > 100 µM | growth at 0.1 µM (OVCAR-3): 101% | GI50 (NCI/ADR-RES): 658 nM | TGI (NCI/ADR-RES): > 100 µM | CC50 (NCI/ADR-RES): > 100 µM | growth at 0.1 µM (RXF 393 [6]): 82% | growth at 0.1 µM (SF-295): 85% | growth at 0.01 µM (SK-MEL-2): 105% | growth at 100 µM (HCT-116): 8% | growth at 100 µM (SW-620 [7]): 18% | growth at 0.1 µM (HCC 2998): 93% | growth at 1 µM (MDA-MB-231 [8]): 56% | growth at 0.1 µM (SK-MEL-5): 90% | growth at 0.01 µM (SK-MEL-28): 99% | growth at 100 µM (OVCAR-8 [9]): 11% | growth at 0.01 µM (HOP-92): 87% | GI50 (RPMI-8226): 1430 nM | LC50 (RPMI-8226): > 100 µM | growth at 1 µM (HT-29): 14% | growth at 0.01 µM (RXF 393 [10]): 87% | growth at 0.01 µM (CAKI-1): 96% | growth at 0.1 µM (OVCAR-8 [11]): 100% | LC50 (concentration killing 50% of cells) (UACC-257): > 100 µM | TGI (UACC-257): > 100 µM | growth at 0.1 µM (MDA-MB-231 [12]): 95%
